# Measured values from ChEMBL document CHEMBL3872205, “Design, synthesis and evaluation of novel potent angiotensin II receptor 1 antagonists” (Eur J Med Chem, 2016).
# What was measured:
# [1] = MRT (0 to 72 hrs) in Wistar rat kidney at 10 mg/kg, po by HPLC analysis; assay type: ADME, organism-based
# Method in brief: (§1)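 Tissue distribution in male Wistar rats given oral 10, 15 or 30 mg/kg; heart, liver, spleen, lung, kidney and brain collected predose and 0.5–72 h post-dose (n = 6 per time). Tissue rinsed in saline, homogenised 0.25 g/1 mL saline, methanol extraction, dried under nitrogen, reconstituted in methanol. Analysis by reverse-phase C18 HPLC, acetonitrile/water 60:40, 1.0 mL/min, ambient temperature.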
# [2] = Half life in Wistar rat plasma at 30 mg/kg, po by HPLC analysis; assay type: ADME, organism-based
# [3] = MRT (0 to infinity) in Wistar rat plasma at 15 mg/kg, po by HPLC analysis; assay type: ADME, organism-based
# Method in brief: (§2)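 Male Wistar rats (180 ± 20 g), 6 per dose group, each given a single oral dose. Blood was drawn by retro-orbital puncture into heparin at predose and at 0.5, 1, 2, 4, 6, 8, 12, 24, 48 and 72 h, then spun at 4000 × g and 4 °C. Plasma with internal standard was acetonitrile-precipitated, filtered and run on reverse-phase C18 HPLC (0.02 mol/L KH2PO4 55% / acetonitrile 45%, 1.0 mL/min). Calibration standards were 0.1–10 µg/mL, fitted by peak-height ratio with 1/conc² weighting.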
# [4] = Half life in Wistar rat lung at 15 mg/kg, po by HPLC analysis; assay type: ADME, organism-based; method in brief: as §1
# [5] = Half life in Wistar rat kidney at 10 mg/kg, po by HPLC analysis; assay type: ADME, organism-based; method in brief: as §1
# [6] = Half life in Wistar rat brain at 10 mg/kg, po by HPLC analysis; assay type: ADME, organism-based; method in brief: as §1
# [7] = Half life in Wistar rat spleen at 30 mg/kg, po by HPLC analysis; assay type: ADME, organism-based; method in brief: as §1
# [8] = Cmax in Wistar rat liver at 30 mg/kg, po by HPLC analysis; assay type: ADME, organism-based; design: dose 30 mg/kg, route oral; method in brief: as §1
# [9] = Cmax in Wistar rat brain at 30 mg/kg, po by HPLC analysis; assay type: ADME, organism-based; design: dose 30 mg/kg, route oral
# Method in brief: (§3)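 Wistar rats (180 ± 20 g) were dosed orally at 10, 15 or 30 mg/kg. Heart, liver, spleen, lung, kidney and brain were collected at 0–72 h (n = 6 per point). Tissue was rinsed, blotted and homogenized in saline (0.25 g/1 mL), then spun at 10,000 × g. Supernatant was methanol-extracted, dried under nitrogen at 50 °C, reconstituted in methanol and run on C18 HPLC (acetonitrile 60%/water 40%, 1.0 mL/min).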
# [10] = Toxicity in ICR mouse assessed as mortality at 1500 mg/kg, ig after 2 weeks; assay type: organism-based; details: in vivo, po
# [11] = AUC (0 to 72 hrs) in Wistar rat liver at 10 mg/kg, po by HPLC analysis; assay type: ADME, organism-based; design: time < 72 hr, dose 10 mg/kg, route oral; method in brief: as §3
# [12] = Half life in Wistar rat brain at 30 mg/kg, po by HPLC analysis; assay type: ADME, organism-based; method in brief: as §1
# [13] = MRT (0 to 72 hrs) in Wistar rat lung at 30 mg/kg, po by HPLC analysis; assay type: ADME, organism-based
# Method in brief: (§4)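 Male Wistar rats (180 ± 20 g) received a single oral dose of 10, 15 or 30 mg/kg. Tissues were collected at 0, 0.5, 1, 2, 4, 6, 8, 12, 24, 48 and 72 h (n = 6 per point). Samples of 0.25 g were rinsed, then homogenized in saline (0.25 g/1 mL) and centrifuged at 10,000 × g. Supernatant was methanol-extracted, dried under nitrogen at 50 °C and reconstituted in methanol. Analysis was by C18 HPLC (acetonitrile 60% / water 40%, 1.0 mL/min).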
# [14] = AUC (0 to 72 hrs) in Wistar rat kidney at 10 mg/kg, po by HPLC analysis; assay type: ADME, organism-based; design: dose 10 mg/kg, time < 72 hr, route oral; method in brief: as §3
# [15] = tested on: Rattus norvegicus; assay: Antihypertensive activity in spontaneous hypertensive rat model assessed as reduction in mean blood pressure at 15 mg/kg, po after 4 hrs; assay type: functional
# Method in brief: (§5)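 Male SHRs (250 ± 20 g) were randomized, 6 per group. Compound was suspended in 0.5% sodium carboxymethyl cellulose and given orally; vehicle-only negative control. Mean blood pressure was calculated as (SBP − DBP)/3 + DBP from systolic and diastolic readings over the time course. Data are mean ± SD, with p < 0.05 taken as significant.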
# [16] = MRT (0 to infinity) in Wistar rat kidney at 30 mg/kg, po by HPLC analysis; assay type: ADME, organism-based; method in brief: as §4
# [17] = Toxicity in ICR mouse assessed as mortality at 2929.69 mg/kg, ig after 2 weeks; assay type: organism-based; details: in vivo, po
# [18] = tested on: Rattus norvegicus; assay: Antihypertensive activity in spontaneous hypertensive rat model assessed as reduction in mean blood pressure at 10 mg/kg, po after 4 hrs; assay type: functional; method in brief: as §5
# [19] = Half life in Wistar rat liver at 15 mg/kg, po by HPLC analysis; assay type: ADME, organism-based; method in brief: as §1
# [20] = MRT (0 to 72 hrs) in Wistar rat spleen at 10 mg/kg, po by HPLC analysis; assay type: ADME, organism-based; method in brief: as §4
# [21] = AUC (0 to 72 hrs) in Wistar rat liver at 15 mg/kg, po by HPLC analysis; assay type: ADME, organism-based; design: dose 15 mg/kg, time < 72 hr, route oral; method in brief: as §3
# [22] = MRT (0 to 72 hrs) in Wistar rat spleen at 30 mg/kg, po by HPLC analysis; assay type: ADME, organism-based; method in brief: as §4
# [23] = Half life in Wistar rat spleen at 10 mg/kg, po by HPLC analysis; assay type: ADME, organism-based; method in brief: as §1
# [24] = Tmax in Wistar rat Heart at 15 mg/kg, po by HPLC analysis; assay type: ADME, organism-based; method in brief: as §4
# [25] = AUC (0 to infinity) in Wistar rat spleen at 15 mg/kg, po by HPLC analysis; assay type: ADME, organism-based; design: dose 15 mg/kg, route oral, time infinity; method in brief: as §3
# [26] = Cmax in Wistar rat heart at 15 mg/kg, po by HPLC analysis; assay type: ADME, organism-based; design: dose 15 mg/kg, route oral; method in brief: as §1
# [27] = Cmax in Wistar rat spleen at 15 mg/kg, po by HPLC analysis; assay type: ADME, organism-based; design: dose 15 mg/kg, route oral; method in brief: as §1
# [28] = Half life in Wistar rat spleen at 15 mg/kg, po by HPLC analysis; assay type: ADME, organism-based; method in brief: as §1
# [29] = AUC (0 to infinity) in Wistar rat liver at 15 mg/kg, po by HPLC analysis; assay type: ADME, organism-based; design: dose 15 mg/kg, route oral, time infinity; method in brief: as §3
# [30] = MRT (0 to infinity) in Wistar rat Heart at 10 mg/kg, po by HPLC analysis; assay type: ADME, organism-based; method in brief: as §4
# [31] = Half life in Wistar rat liver at 10 mg/kg, po by HPLC analysis; assay type: ADME, organism-based; method in brief: as §1
# [32] = Cmax in Wistar rat plasma at 15 mg/kg, po by HPLC analysis; assay type: ADME, organism-based; design: dose 15 mg/kg, route oral
# [33] = MRT (0 to infinity) in Wistar rat plasma at 10 mg/kg, po by HPLC analysis; assay type: ADME, organism-based; method in brief: as §2
# [34] = Tmax in Wistar rat lung at 30 mg/kg, po by HPLC analysis; assay type: ADME, organism-based; method in brief: as §4
# [35] = Half life in Wistar rat plasma at 15 mg/kg, po by HPLC analysis; assay type: ADME, organism-based
# [36] = AUC (0 to infinity) in Wistar rat brain at 30 mg/kg, po by HPLC analysis; assay type: ADME, organism-based; design: dose 30 mg/kg, route oral, time infinity; method in brief: as §3
# [37] = Tmax in Wistar rat plasma at 10 mg/kg, po by HPLC analysis; assay type: ADME, organism-based; method in brief: as §2
# [38] = AUC (0 to infinity) in Wistar rat Heart at 30 mg/kg, po by HPLC analysis; assay type: ADME, organism-based; design: dose 30 mg/kg, route oral, time infinity; method in brief: as §3
smiles,measurement,setting,value
CCCCC1=NC2(CCCC2)C(=O)N1Cc1ccc2c(ccn2-c2ccccc2-c2nnn[nH]2)c1,MRT last,[1],21 h
same,half-life,[2],9.93 h
same,MRT inf,[3],13.7 h
same,half-life,[4],2.46 h
same,half-life,[5],26.9 h
same,half-life,[6],2.73 h
same,half-life,[7],13.4 h
same,Cmax,[8],2000 ng/mL
same,Cmax,[9],196 ng/mL
same,mortality at 336 h,[10],50%
same,AUC(0-t) at 72 h,[11],3070 ng·h/mL
same,half-life,[12],2.99 h
same,MRT last,[13],4.85 h
same,AUC(0-t) at 72 h,[14],4340 ng·h/mL
same,Activity,[15],40.62 mmHg
same,MRT inf,[16],24.1 h
same,mortality at 336 h,[17],100%
same,Activity,[18],28.39 mmHg
same,half-life,[19],1.8 h
same,MRT last,[20],20.2 h
same,AUC(0-t) at 72 h,[21],4890 ng·h/mL
same,MRT last,[22],13.3 h
same,half-life,[23],17.9 h
same,Tmax,[24],4.67 h
same,AUC(0-inf),[25],12000 ng·h/mL
same,Cmax,[26],283 ng/mL
same,Cmax,[27],2360 ng/mL
same,half-life,[28],7.57 h
same,AUC(0-inf),[29],23500 ng·h/mL
same,MRT inf,[30],12 h
same,half-life,[31],2.33 h
same,Cmax,[32],2950 ng/mL
same,MRT inf,[33],6.61 h
same,Tmax,[34],2 h
same,half-life,[35],9.03 h
same,AUC(0-inf),[36],1790 ng·h/mL
same,Tmax,[37],5.67 h
same,AUC(0-inf),[38],8760 ng·h/mL
